Test results taken from ChEMBL document CHEMBL1156262, “Substituted benzothiophene or benzofuran derivatives as a novel class of bone morphogenetic protein-2 up-regulators: synthesis, structure-activity relationships, and preventive bone loss efficacies in senescence accelerated mice (SAMP6) and ovariectomized rats” (J Med Chem, 2010).
The source made the active and inactive calls. The rule behind the calls is not given here.

Experiments:
[1] = Induction of BMP2 expression in mouse calcarial MC3T3-E1 cells stably transfected with mouse BMP2 promotor-luciferase assessed as upregulation rate at 4 uM; assay type: functional, cell-based
Outline: (§1)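 Reporter assay in murine calvarial MC3T3-E1 cells stably carrying the mouse BMP-2 promoter fused to firefly luciferase (pGL4BMP-2). Cells grown in DMEM with 10% heat-inactivated FBS at 37 °C and 5% CO2. Test compounds at 4.0 μM; lovastatin at 0.4 μM as positive control; 0.1% DMSO as negative control. Up-regulation rate = (RLU of test − RLU of negative control)/RLU of negative control × 100.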

[2] = tested on: Mus musculus; test: Induction of bone formation in SAMP6 mouse right femora assessed as trabecular formation surface percentage at 30 mg/kg/day, po measured after 3 months by bone histomorphometry; assay type: functional, Trabecula
Outline: (§2)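 SAMP6 mice, 5 months old, n = 5 per group (3 male, 2 female), randomized by initial BMD. Given compound in 0.5% methylcellulose by gavage daily for 3 months. Proximal third of the right femur fixed in 4% paraformaldehyde, cut as undecalcified sections, and scored by image analysis for histomorphometry.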

[3] = tested on: Mus musculus; test: Induction of bone formation in SAMP6 mouse right femora assessed as average osteoid width at 30 mg/kg/day, po measured after 3 months by bone histomorphometry; assay type: functional; outline: as §2
[4] = Toxicity in po dosed Kunming mouse assessed as mortality treated for 3 days measured after 17 days; assay type: organism-based; settings: in vivo
Outline: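 Male and female Kunming mice (18-21 g), six per group (three males, three females), were dosed orally at 500 or 700 (mg/kg)/day for 3 days. They were closely watched for deaths over the 3 dosing days and the following 14 days (17 days in total).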

[5] = tested on: Mus musculus; test: Induction of BMP2 expression in SAMP6 mouse cartilage cells at 30 mg/kg/day, po after 3 months by immunohistochemical analysis; assay type: functional, organism-based
Outline: (§3)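 SAMP6 mice, 5 months old, male and female, n = 5 per group (3 male, 2 female). Dosed by gavage with compound suspended in 0.5% methylcellulose daily for 3 months; the vehicle group received methylcellulose only. Proximal third of the left femur fixed in 4% neutral paraformaldehyde for 24 h, decalcified in 10% EDTA at 4 °C for 4 weeks, then frozen-sectioned at 5 μm. Stained with rabbit polyclonal anti-BMP-2 and an alkaline phosphatase secondary. BMP-2-positive area was taken as a percentage of bone tissue area, averaged over five fields below the epiphyseal plate.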

[6] = tested on: Mus musculus; test: Toxicity in SAMP6 mouse assessed as change in 24 hrs water consumption at 30 mg/kg/day, po after 3 months; assay type: organism-based; set-up: route oral; settings: in vivo
Outline: (§4)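 SAMP6 mice, n = 5 per group, dosed orally at 30 mg/kg/day in 0.5% methylcellulose for 3 months. Heart, liver, spleen, lung and kidney harvested, weighed and examined histologically. Organ/body weight indexes, body weight, and 24 h water and food intake (g/g body weight) compared with vehicle controls.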

[7] = tested on: Mus musculus; test: Induction of bone mineral density in SAMP6 mouse assessed as spine BMD at 30 mg/kg/day, po measured after 3 months; assay type: functional
Outline: (§5)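 SAMP6 mice, 5 months old, n = 5 per group, given compound in 0.5% methylcellulose by gavage daily. Dual-energy X-ray absorptiometry under pentobarbital anaesthesia (50 mg/kg ip), animals prone, at 0, 4, 8 and 12 weeks of treatment. Regions of interest were whole body, spine and left hind leg.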

[8] = tested on: Mus musculus; test: Induction of bone mineral density in SAMP6 mouse assessed as whole body BMD at 30 mg/kg/day, po measured after 2 months; assay type: functional, organism-based; outline: as §5
[9] = tested on: Mus musculus; test: Toxicity in SAMP6 mouse assessed as pathological changes in kidney at 30 mg/kg/day, po after 3 months by histomorphology; assay type: organism-based; set-up: route oral; settings: in vivo; outline: as §4
[10] = tested on: Mus musculus; test: Induction of BMP2 expression in SAMP6 mouse osteoblast at 30 mg/kg/day, po after 3 months by immunohistochemical analysis; assay type: functional, organism-based; outline: as §3
[11] = tested on: Mus musculus; test: Toxicity in SAMP6 mouse assessed as increase in body weight at 30 mg/kg/day, po after 3 months; assay type: organism-based; set-up: route oral; settings: in vivo; outline: as §4
[12] = tested on: Mus musculus; test: Induction of bone mineral density in SAMP6 mouse assessed as whole body BMD at 10 mg/kg/day, po measured after 2 months; assay type: functional, organism-based; settings: 30 mg/kg, in the assay text read “30 mg/kg/day” for “10 mg/kg/day”; outline: as §5
[13] = tested on: Mus musculus; test: Induction of bone mineral density in SAMP6 mouse assessed as left hind leg BMD at 30 mg/kg/day, po measured after 3 months; assay type: functional; outline: as §5
[14] = tested on: Mus musculus; test: Induction of bone mineral density in SAMP6 mouse assessed as whole body BMD at 30 mg/kg/day, po measured after 3 months; assay type: functional; outline: as §5
[15] = tested on: Mus musculus; test: Induction of BMP2 expression in SAMP6 mouse bone marrow stroma at 30 mg/kg/day, po after 3 months by immunohistochemical analysis; assay type: functional, organism-based; outline: as §3
[16] = tested on: Mus musculus; test: Induction of BMP2 expression in SAMP6 mouse osteoblast at 10 mg/kg/day, po after 3 months by immunohistochemical analysis; assay type: functional, organism-based; outline: as §3
[17] = tested on: Mus musculus; test: Toxicity in SAMP6 mouse assessed as pathological changes in spleen at 30 mg/kg/day, po after 3 months by histomorphology; assay type: organism-based; set-up: route oral; settings: in vivo; outline: as §4
[18] = tested on: Mus musculus; test: Induction of bone formation in SAMP6 mouse right femora assessed as trabecular resorption surface percentage at 30 mg/kg/day, po measured after 3 months by bone histomorphometry; assay type: functional, Trabecula; outline: as §2
[19] = tested on: Mus musculus; test: Toxicity in SAMP6 mouse assessed as pathological changes in liver at 30 mg/kg/day, po after 3 months by histomorphology; assay type: organism-based; set-up: route oral; settings: in vivo; outline: as §4
[20] = tested on: Mus musculus; test: Induction of bone mineral density in SAMP6 mouse assessed as whole body BMD at 10 mg/kg/day, po measured after 1 month; assay type: functional, organism-based; settings: 30 mg/kg, in the assay text read “30 mg/kg/day” for “10 mg/kg/day”; outline: as §5
[21] = tested on: Mus musculus; test: Toxicity in SAMP6 mouse assessed as pathological changes in lung at 30 mg/kg/day, po after 3 months by histomorphology; assay type: organism-based; set-up: route oral; settings: in vivo; outline: as §4
[22] = tested on: Mus musculus; test: Toxicity in SAMP6 mouse assessed as change in 24 hrs food consumption at 30 mg/kg/day, po after 3 months; assay type: organism-based; set-up: route oral; settings: in vivo; outline: as §4
[23] = tested on: Mus musculus; test: Toxicity in SAMP6 mouse assessed as pathological changes in heart at 30 mg/kg/day, po after 3 months by histomorphology; assay type: organism-based; set-up: route oral; settings: in vivo; outline: as §4
[24] = tested on: Mus musculus; test: Induction of bone formation in SAMP6 mouse right femora assessed as trabecular bone volume percentage at 30 mg/kg/day, po measured after 3 months by bone histomorphometry; assay type: functional, Trabecula; outline: as §2
[25] = tested on: Mus musculus; test: Induction of bone formation in SAMP6 mouse right femora assessed as average osteoid width at 10 mg/kg/day, po measured after 3 months by bone histomorphometry; assay type: functional; outline: as §2
[26] = tested on: Mus musculus; test: Induction of bone mineral density in SAMP6 mouse assessed as spine BMD at 10 mg/kg/day, po measured last 2 months; assay type: functional, organism-based; outline: as §5
[27] = tested on: Mus musculus; test: Induction of bone mineral density in SAMP6 mouse assessed as left hind leg BMD at 10 mg/kg/day, po measured after 3 months; assay type: functional; outline: as §5
[28] = tested on: Mus musculus; test: Induction of bone formation in SAMP6 mouse right femora assessed as trabecular resorption surface percentage at 10 mg/kg/day, po measured after 3 months by bone histomorphometry; assay type: functional, Trabecula; outline: as §2
[29] = Induction of BMP2 expression in mouse […] MC3T3-E1 cells stably transfected with mouse BMP2 promotor-luciferase assessed as upregulation rate at 0.4 uM; assay type: functional, cell-based; outline: as §1
[30] = tested on: Mus musculus; test: Induction of bone mineral density in SAMP6 mouse assessed as whole body BMD at 10 mg/kg/day, po measured after 3 months; assay type: functional; outline: as §5
[31] = tested on: Mus musculus; test: Induction of bone formation in SAMP6 mouse right femora assessed as trabecular bone volume percentage at 10 mg/kg/day, po measured after 3 months by bone histomorphometry; assay type: functional, Trabecula; outline: as §2
[32] = tested on: Mus musculus; test: Induction of bone formation in SAMP6 mouse right femora assessed as trabecular formation surface percentage at 10 mg/kg/day, po measured after 3 months by bone histomorphometry; assay type: functional, Trabecula; outline: as §2
[33] = tested on: Mus musculus; test: Induction of bone mineral density in SAMP6 mouse assessed as spine BMD at 10 mg/kg/day, po measured after 3 months; assay type: functional; outline: as §5
[34] = tested on: Mus musculus; test: Induction of bone mineral density in SAMP6 mouse assessed as whole body BMD at 30 mg/kg/day, po measured after 2 months

SMILES: CCOC(=O)c1cc2cccc(F)c2o1
- Activity [1]: -18.1%

SMILES: C[S+]([O-])CC(=O)c1cc2ccccc2s1 (centres undefined)
- Activity [2]: 5.13%
- Activity [3]: 5.85 µm
- LD50 at 408 h [4]: > 700 mg/kg
- Activity [5]: inactive
- Activity [6]: Non-toxic
- Activity [1]: 19.7%
- Activity [7]: 0.09 g/cm2
- Activity [8]: Active
- Activity [9]: Non-toxic
- Activity [10]: Active
- Activity [11]: Non-toxic
- Activity [12]: Active
- Activity [13]: 0.05 g/cm2
- Activity [14]: 0.072 g/cm2
- Activity [15]: Active
- Activity [16]: Active
- Activity [17]: Non-toxic
- Activity [18]: 6.45%
- Activity [19]: Non-toxic
- Activity [20]: Active
- Activity [21]: Non-toxic
- Activity [22]: Non-toxic
- Activity [23]: Non-toxic
- Activity [24]: 5.95%

SMILES: CCOC(=O)c1cc2ccccc2s1
- Activity [1]: 8.2%

SMILES: C[S+]([O-])CC(=O)c1cc2ccccc2o1 (centres undefined)
- Activity [1]: 3.9%

SMILES: CCOC(=O)c1cc2cc(OC)c(OC)cc2s1
- Activity [1]: 49.9%

SMILES: COc1cc2cc(C(C)=O)sc2cc1OC
- Activity [1]: 37.1%

SMILES: CC[C@H](C)C(=O)O[C@H]1C[C@@H](C)C=C2C=C[C@H](C)[C@H](CC[C@@H]3C[C@@H](O)CC(=O)O3)[C@H]21 [LOVASTATIN]
- Activity [25]: 6.59 µm
- Activity [26]: Active
- Activity [27]: 0.046 g/cm2
- Activity [8]: Active
- Activity [28]: 6.64%
- Activity [29]: 20.9%
- Activity [30]: 0.07 g/cm2
- Activity [31]: 7.44%
- Activity [32]: 6.22%
- Activity [33]: 0.095 g/cm2

SMILES: CCOC(=O)c1ccc2sc(C(=O)/C=C/c3ccc(OC)c(OC)c3OC)cc2c1
- Activity [1]: -21.5%

SMILES: C[S+]([O-])CC(=O)c1cc2cc3c(cc2s1)OCO3 (centres undefined)
- Activity [1]: 0.6%

SMILES: COc1ccc(/C=C/C(=O)c2cc3ccccc3s2)cc1
- Activity [2]: 6.54%
- Activity [3]: 5.5 µm
- LD50 at 408 h [4]: > 500 mg/kg
- Activity [5]: inactive
- Activity [6]: Non-toxic
- Activity [1]: 27.3%
- Activity [7]: 0.089 g/cm2
- Activity [9]: Non-toxic
- Activity [34]: Active
- Activity [10]: Active
- Activity [11]: Non-toxic
- Activity [13]: 0.05 g/cm2
- Activity [14]: 0.07 g/cm2
- Activity [15]: Active
- Activity [16]: Active
- Activity [17]: Non-toxic
- Activity [18]: 6.29%
- Activity [19]: Non-toxic
- Activity [20]: Active
- Activity [21]: Non-toxic
- Activity [22]: Non-toxic
- Activity [23]: Non-toxic
- Activity [24]: 8.94%

SMILES: CC(=O)c1cc2ccccc2o1
- Activity [1]: 33.5%

SMILES: CCOC(=O)c1ccc2sc(C(=O)/C=C/c3ccccc3Cl)cc2c1
- Activity [1]: 24%

SMILES: COc1cc2cc(C(=O)C[S+](C)[O-])sc2cc1OC (centres undefined)
- Activity [1]: 13.5%

SMILES: O=C(/C=C/c1ccccc1)c1cc2ccccc2o1
- Activity [1]: 24.4%

SMILES: CCOC(=O)c1cc2ccccc2o1
- Activity [1]: 7.1%
